The source made the active and inactive calls.
What was measured:
[1] = biological target: T1, Peroxisome proliferator-activated receptor alpha (Mus musculus) (UniProt P23204); experiment: Agonist activity at PPARalpha in C57BL/6N mouse primary hepatocytes assessed as activation of Cpt1a mRNA expression at 50 uM measured after 18 hrs by qRT-PCR analysis; format: cell-based
T1 sequence (whole entry): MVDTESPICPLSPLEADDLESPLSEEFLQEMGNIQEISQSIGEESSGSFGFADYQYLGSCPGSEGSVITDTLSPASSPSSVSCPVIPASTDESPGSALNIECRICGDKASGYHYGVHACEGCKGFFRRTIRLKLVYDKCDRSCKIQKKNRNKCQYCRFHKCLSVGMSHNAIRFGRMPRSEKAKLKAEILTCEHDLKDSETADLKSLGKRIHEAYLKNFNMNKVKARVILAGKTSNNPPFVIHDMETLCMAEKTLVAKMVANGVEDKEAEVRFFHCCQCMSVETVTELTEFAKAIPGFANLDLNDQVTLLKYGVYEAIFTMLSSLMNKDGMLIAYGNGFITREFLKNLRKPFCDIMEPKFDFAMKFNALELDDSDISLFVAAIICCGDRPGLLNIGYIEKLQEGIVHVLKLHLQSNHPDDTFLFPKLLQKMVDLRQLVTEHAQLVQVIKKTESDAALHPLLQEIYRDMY
In short: (§1)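 Treatment for 18 h at 50 μM (or 1 μM for the 1 μM agents), DMSO vehicle. Harvested for qPCR. mRNA normalized to TBP by the comparative threshold method, expressed relative to DMSO control. Two biological replicates run in duplicate, mean ± SEM. Primary hepatocytes came from male C57BL/6N mice aged 7–8 weeks, isolated by portal-vein perfusion and digestion, seeded on collagen I and used on day 2. HuH-7 cells were kept in DMEM with 10% FBS and ITS.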

[2] = biological target: T2, Peroxisome proliferator-activated receptor alpha (Homo sapiens) (UniProt Q07869); experiment: Agonist activity at PPARalpha in human Huh7 cells assessed as PPARA mRNA expression at 50 uM measured after 18 hrs by qRT-PCR analysis; format: cell-based; in short: as §1
T2 sequence (whole entry): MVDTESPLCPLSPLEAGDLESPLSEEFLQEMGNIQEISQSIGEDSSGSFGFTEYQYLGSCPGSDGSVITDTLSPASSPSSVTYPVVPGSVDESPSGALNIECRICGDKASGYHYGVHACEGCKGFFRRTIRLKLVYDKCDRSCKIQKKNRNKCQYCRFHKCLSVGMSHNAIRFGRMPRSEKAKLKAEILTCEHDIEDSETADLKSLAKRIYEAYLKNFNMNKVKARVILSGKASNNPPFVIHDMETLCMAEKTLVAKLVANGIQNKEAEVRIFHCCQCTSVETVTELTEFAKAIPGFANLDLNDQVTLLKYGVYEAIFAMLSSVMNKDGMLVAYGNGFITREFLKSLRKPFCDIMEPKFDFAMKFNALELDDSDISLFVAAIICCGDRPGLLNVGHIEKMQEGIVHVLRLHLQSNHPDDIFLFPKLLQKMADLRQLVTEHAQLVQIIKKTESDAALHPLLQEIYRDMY

[3] = biological target: T2, Peroxisome proliferator-activated receptor alpha (Homo sapiens); experiment: Agonist activity at PPARalpha in human Huh7 cells assessed as activation of CPT1A mRNA expression at 50 uM measured after 18 hrs by qRT-PCR analysis; format: cell-based; in short: as §1
[4] = biological target: T2, Peroxisome proliferator-activated receptor alpha (Homo sapiens); experiment: Agonist activity at PPARalpha in human Huh7 cells assessed as SCD1 mRNA expression at 50 uM measured after 18 hrs by qRT-PCR analysis; format: cell-based; in short: as §1
[5] = biological target: T2, Peroxisome proliferator-activated receptor alpha (Homo sapiens); experiment: Agonist activity at PPARalpha in human Huh7 cells assessed as SREBF1 mRNA expression at 50 uM measured after 18 hrs by qRT-PCR analysis; format: cell-based; in short: as §1
[6] = biological target: T1, Peroxisome proliferator-activated receptor alpha (Mus musculus); experiment: Agonist activity at PPARalpha in C57BL/6N mouse primary hepatocytes assessed as SCD1 mRNA expression at 50 uM measured after 18 hrs by qRT-PCR analysis; format: cell-based; in short: as §1
[7] = biological target: T1, Peroxisome proliferator-activated receptor alpha (Mus musculus); experiment: Agonist activity at PPARalpha in C57BL/6N mouse primary hepatocytes assessed as SREBF1 mRNA expression at 50 uM measured after 18 hrs by qRT-PCR analysis; format: cell-based; in short: as §1
[8] = system: SGBS; experiment: Upregulation of PPARgamma gene expression in human preadipocyte derived from Simpson-Golabi-Behmel syndrome (SGBS) patient at 25 uM measured for 12 days by qRT-PCR analysis; format: functional, cell-based
In short: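 SGBS cells grown 4 days in biotin/D-pantothenate medium, then differentiated without FBS (apo-transferrin, insulin, T3, hydrocortisol, IBMX, dexamethasone) with 25 μM compound or 0.1 % DMSO added from day 0. After 4 days, switched to maintenance medium without IBMX/dexamethasone, renewed day 8. qPCR on days 0, 4, 8, 12, normalized to TBP (comparative threshold) and to day 0. Minimum three biological replicates in duplicate, mean ± SEM.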

[9] = system: SGBS; experiment: Upregulation of CEBPA gene expression in human preadipocyte derived from Simpson-Golabi-Behmel syndrome (SGBS) patient at 25 uM measured for 12 days by qRT-PCR analysis; format: functional, cell-based
In short: (§2)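 SGBS cells were differentiated with serum-free induction medium containing 25 μM test agent, 2 μM rosiglitazone or 0.1% DMSO from day 0. IBMX and dexamethasone were removed on day 4 and medium was renewed on day 8. RNA was taken on days 0, 4, 8 and 12 for qPCR, normalized to TBP and to day 0. At least three biological replicates in duplicate, two-way ANOVA with Bonferroni.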

[10] = system: SGBS; experiment: Upregulation of ACSL1 gene expression in human preadipocyte derived from Simpson-Golabi-Behmel syndrome (SGBS) patient at 25 uM measured for 12 days by qRT-PCR analysis; format: functional, cell-based; in short: as §2
[11] = system: SGBS; experiment: Upregulation of CD36 gene expression in human preadipocyte derived from Simpson-Golabi-Behmel syndrome (SGBS) patient at 25 uM measured for 12 days by qRT-PCR analysis; format: functional, cell-based; in short: as §2
[12] = system: SGBS; experiment: Upregulation of FABP4 gene expression in human preadipocyte derived from Simpson-Golabi-Behmel syndrome (SGBS) patient at 25 uM measured for 12 days by qRT-PCR analysis; format: functional, cell-based; in short: as §2
[13] = system: SGBS; experiment: Upregulation of PLIN1 gene expression in human preadipocyte derived from Simpson-Golabi-Behmel syndrome (SGBS) patient at 25 uM measured for 12 days by qRT-PCR analysis; format: functional, cell-based; in short: as §2
[14] = system: SGBS; experiment: Upregulation of ADIPOQ gene expression in human preadipocyte derived from Simpson-Golabi-Behmel syndrome (SGBS) patient at 25 uM measured for 12 days by qRT-PCR analysis; format: functional, cell-based; in short: as §2
[15] = system: SGBS; experiment: Upregulation of ANGPTL4 gene expression in human preadipocyte derived from Simpson-Golabi-Behmel syndrome (SGBS) patient at 25 uM measured for 12 days by qRT-PCR analysis; format: functional, cell-based; in short: as §2
[16] = system: SGBS; experiment: Induction of adipocyte differentiation in human preadipocyte derived from Simpson-Golabi-Behmel syndrome (SGBS) patient assessed as lipid accumulation at 25 uM measured for 12 days by Oil red O staining based microscopic analysis; format: functional, cell-based
In short: (§3)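 Differentiation of SGBS preadipocytes was started in serum-free medium with transferrin, insulin, T3, hydrocortisol, IBMX and dexamethasone, plus 25 μM test agent, 2 μM rosiglitazone or 0.1% DMSO. On day 4 medium was switched to lack IBMX and dexamethasone, and it was renewed on day 8. Cells were fixed with 4% PFA and stained with 0.3% Oil Red O on days 0, 4, 8 and 12, then photographed.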

[17] = biological target: T1, Peroxisome proliferator-activated receptor alpha (Mus musculus); experiment: Agonist activity at PPARalpha in C57BL/6N mouse primary hepatocytes assessed as activation of Scd1 mRNA expression at 1 uM measured after 18 hrs by qRT-PCR analysis; format: cell-based; in short: as §1
[18] = system: SGBS; experiment: Induction of adipocyte differentiation in human preadipocyte derived from Simpson-Golabi-Behmel syndrome (SGBS) patient assessed as lipid accumulation at 2 uM measured for 12 days by Oil red O staining based microscopic analysis; format: functional, cell-based; in short: as §3
[19] = biological target: T1, Peroxisome proliferator-activated receptor alpha (Mus musculus); experiment: Agonist activity at PPARalpha in C57BL/6N mouse primary hepatocytes assessed as activation of PPARalpha mRNA expression at 1 uM measured after 18 hrs by qRT-PCR analysis; format: cell-based; in short: as §1
[20] = system: SGBS; experiment: Upregulation of PPARgamma gene expression in human preadipocyte derived from Simpson-Golabi-Behmel syndrome (SGBS) patient at 2 uM measured for 12 days by qRT-PCR analysis; format: functional, cell-based; in short: as §2
[21] = system: SGBS; experiment: Upregulation of CEBPA gene expression in human preadipocyte derived from Simpson-Golabi-Behmel syndrome (SGBS) patient at 2 uM measured for 12 days by qRT-PCR analysis; format: functional, cell-based; in short: as §2
[22] = system: SGBS; experiment: Upregulation of ACSL1 gene expression in human preadipocyte derived from Simpson-Golabi-Behmel syndrome (SGBS) patient at 2 uM measured for 12 days by qRT-PCR analysis; format: functional, cell-based; in short: as §2
[23] = system: SGBS; experiment: Upregulation of CD36 gene expression in human preadipocyte derived from Simpson-Golabi-Behmel syndrome (SGBS) patient at 2 uM measured for 12 days by qRT-PCR analysis; format: functional, cell-based; in short: as §2
[24] = system: SGBS; experiment: Upregulation of FABP4 gene expression in human preadipocyte derived from Simpson-Golabi-Behmel syndrome (SGBS) patient at 2 uM measured for 12 days by qRT-PCR analysis; format: functional, cell-based; in short: as §2
[25] = system: SGBS; experiment: Upregulation of PLIN1 gene expression in human preadipocyte derived from Simpson-Golabi-Behmel syndrome (SGBS) patient at 2 uM measured for 12 days by qRT-PCR analysis; format: functional, cell-based; in short: as §2
[26] = system: SGBS; experiment: Upregulation of ADIPOQ gene expression in human preadipocyte derived from Simpson-Golabi-Behmel syndrome (SGBS) patient at 2 uM measured for 12 days by qRT-PCR analysis; format: functional, cell-based; in short: as §2
[27] = system: SGBS; experiment: Upregulation of ANGPTL4 gene expression in human preadipocyte derived from Simpson-Golabi-Behmel syndrome (SGBS) patient at 2 uM measured for 12 days by qRT-PCR analysis; format: functional, cell-based; in short: as §2
[28] = biological target: T1, Peroxisome proliferator-activated receptor alpha (Mus musculus); experiment: Agonist activity at PPARalpha in C57BL/6N mouse primary hepatocytes assessed as activation of Srebf1 mRNA expression at 1 uM measured after 18 hrs by qRT-PCR analysis; format: cell-based; in short: as §1
[29] = biological target: T1, Peroxisome proliferator-activated receptor alpha (Mus musculus); experiment: Agonist activity at PPARalpha in C57BL/6N mouse primary hepatocytes assessed as PPARA mRNA expression at 50 uM measured after 18 hrs by qRT-PCR analysis; format: cell-based; in short: as §1

In the case of `Cc1cccc(Nc2cc(Cl)nc(SCC(=O)O)n2)c1C`, the Activity [1] is reported as “Active”, the Activity [2] is reported as “inactive” and the Activity [3] is reported as “Active”. For the same compound, the Activity [4] was “inactive”, the Activity [5] was “inactive” and the Activity [6] was “Active”. The Activity [7] was “Active”, the Activity [8] was “Active” and the Activity [9] was “Active”. For the same compound, the Activity [10] was “Active”, the Activity [11] was “Active” and the Activity [12] was “Active”. For the same compound, the Activity [13] was “Active”, the Activity [14] was “Active” and the Activity [15] was “Active”. For the same compound, the Activity [16] was “Active”.

In the case of `CN(CCOc1ccc(CC2SC(=O)NC2=O)cc1)c1ccccn1` (stereo not drawn), the Activity [17] is reported as “inactive”, the Activity [18] is reported as “Active” and the Activity [19] is reported as “Active”. The Activity [20] was “Active”, the Activity [21] was “Active” and the Activity [22] was “Active”. The Activity [23] was “Active”, the Activity [24] was “Active” and the Activity [25] was “Active”. The Activity [26] was “Active”, the Activity [27] was “Active” and the Activity [28] was “inactive”.

`CCCCCCCC(=O)/C=C/CCCCCC(=O)O` was tested, and the Activity [2] was “inactive”, the Activity [4] was “inactive” and the Activity [5] was “inactive”. The Activity [29] was “Active”, the Activity [6] was “inactive” and the Activity [7] was “inactive”. The Activity [8] was “Active”, the Activity [9] was “Active” and the Activity [10] was “Active”. The Activity [11] was “Active”, the Activity [12] was “Active” and the Activity [13] was “Active”. The Activity [14] was “Active”, the Activity [15] was “Active” and the Activity [16] was “Active”.
